The results in this text go back to ChEMBL document CHEMBL5120823, “Feature-Based Molecular Networking Discovery of Bromopyrrole Alkaloids from the Marine Sponge Agelas dispar” (J Nat Prod, 2022).

≈ marks a conversion by molar mass, not a printed value.

A word on the MIC: it is the smallest concentration in the dilution series that meets the test's criterion for growth inhibition. Low readings indicate greater potency, high ones weaker potency.

In data set [1] the test system is Escherichia coli. Description: Antibacterial activity against ESBL-producing Escherichia coli ATCC 35218 incubated for 24 hrs by broth microdilution method. In kind it is functional. The method, boiled down:
(§1)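 CLSI-based broth microdilution. Pure bacterial suspensions were set to 0.5 McFarland (about (1−2) × 10^8 CFU/mL) and diluted to a final inoculum of about 5 × 10^5 CFU/mL. Compounds were tested in 2-fold dilutions from 100 to 0.78 μM and incubated at 35 °C for 24 h. MIC was read as the lowest concentration with no growth visible to the unaided eye.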
On the technique in general: Broth dilution looks for growth in wells or tubes with falling amounts of substance.

Data set [2] has as its system Staphylococcus aureus. Nature of the data set: Antibacterial activity against oxacillin-resistant Staphylococcus aureus ATCC 33591 incubated for 24 hrs by broth microdilution method. In kind it is functional. The method, boiled down:
(§2)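 CLSI-based broth microdilution. Pure bacterial suspensions adjusted to 0.5 McFarland (about (1−2) × 10^8 CFU/mL), then diluted to a final inoculum of about 5 × 10^5 CFU/mL (5 × 10^4 CFU/well). Compounds were tested in 2-fold dilutions from 100 to 0.78 μM. Plates incubated 24 h at 35 °C. MIC was the lowest concentration with complete growth inhibition by unaided eye, reported in μM.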

For data set [3], the system named is Enterococcus faecalis. Description: Antibacterial activity against vancomycin resistant Enterococcus faecalis ATCC 51299 incubated for 24 hrs by broth microdilution method. In kind it is functional. Put shortly: as §2
Data set [4] in a line: Hemolytic activity against BALB/c mouse erythrocyte at 100 uM measured after 2 hrs relative to control. In kind it is toxicity, cell-based. The conditions noted are these: erythrocytes, read-out: Activity. The method, boiled down:
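BALB/c mouse erythrocytes, as a 3% suspension in 1× PBS, were exposed to compound at 100 to 6.25 μM for 2 h at 24 °C. Hemolysis was read as supernatant optical density at 570 nm. Distilled water gave maximum hemolysis, and untreated erythrocytes served as the negative control.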

Data set [5] concerns Staphylococcus aureus. Description: Antibacterial activity against Staphylococcus aureus ATCC 25923 incubated for 24 hrs by broth microdilution method. In kind it is functional. Put shortly:
as §2

Data set [6] concerns OVCAR3 (Homo sapiens). Description: Cytotoxicity against human OVCAR3 cells assessed as inhibition of cell viability at 50 uM incubated for 72 hrs by MTT assay relative to control. (Tetrazolium assays rely on reduction of a dye to a coloured formazan, in cell work by metabolically active cells.)
Data set [7] deals with Escherichia coli. Nature of the data set: Antibacterial activity against Escherichia coli ATCC 25922 incubated for 24 hrs by broth microdilution method. In kind it is functional. Put shortly: as §1
Data set [8] relates to Enterococcus faecalis. Description: Antibacterial activity against Enterococcus faecalis ATCC 29212 incubated for 24 hrs by broth microdilution method. In kind it is functional. The method, boiled down:
as §1

Data set [9] relates to Klebsiella pneumoniae. Nature of the data set: Antibacterial activity against carbapenem-resistant Klebsiella pneumoniae id-146/19 incubated for 24 hrs by broth microdilution method. In kind it is functional. The method, boiled down:
as §2

In data set [10] the test system is Klebsiella pneumoniae. Description: Antibacterial activity against Klebsiella pneumoniae ATCC 700603 incubated for 24 hrs by broth microdilution method. In kind it is functional. The method, boiled down:
as §1

Data set [11] relates to Acinetobacter baumannii. Nature of the data set: Antibacterial activity against carbapenem-resistant Acinetobacter baumannii id-261/16 incubated for 24 hrs by broth microdilution method. In kind it is functional. Put shortly:
as §2

Data set [12] concerns Acinetobacter baumannii. Description: Antibacterial activity against Acinetobacter baumannii ATCC 19606 incubated for 24 hrs by broth microdilution method. In kind it is functional. Put shortly: as §1
Data set [13] relates to Pseudomonas aeruginosa. Description: Antibacterial activity against carbapenem-resistant Pseudomonas aeruginosa S-6065/06 incubated for 24 hrs by broth microdilution method. In kind it is functional. The method, boiled down:
as §2

Data set [14] relates to Pseudomonas aeruginosa. Description: Antibacterial activity against Pseudomonas aeruginosa ATCC 27853 incubated for 24 hrs by broth microdilution method. In kind it is functional. The method, boiled down: as §1

Regarding `Nc1nc([C@@H]2c3[nH]c(N)nc3C[C@H](CNC(=O)c3cc(Br)c[nH]3)[C@H]2CNC(=O)c2cc(Br)c[nH]2)c[nH]1`, the MIC in data set [1] is 100 µM (≈ 62 µg/mL); in [2], over 100 µM; in data set [3] it was over 100 µM; in [5] it was over 100 µM; in [7], 100 µM (≈ 62 µg/mL); in data set [8], over 100 µM. Also, the MIC in data set [9] was over 100 µM; in data set [10], over 100 µM; in data set [11], over 100 µM; in data set [12], over 100 µM; in [13] it was over 100 µM; in data set [14], 50 µM (≈ 31 µg/mL). Further, the hemolysis at 2 h, 100 µM in data set [4] stood at 2.3%. In [6], the Activity came out at 50%.

With `Nc1nc([C@@H]2c3nc(N)[nH]c3C[C@H](CNC(=O)c3cc(Br)c(Br)[nH]3)[C@H]2CNC(=O)c2cc(Br)c(Br)[nH]2)c[nH]1`, the MIC in data set [1] worked out at 12.5 µM (≈ 9.73 µg/mL); in data set [2] it was 6.2 µM (≈ 4.82 µg/mL); in [3], 6.2 µM (≈ 4.82 µg/mL); in data set [5] it was 6.2 µM (≈ 4.82 µg/mL); in [7] it was 12.5 µM (≈ 9.73 µg/mL); in data set [8], 6.2 µM (≈ 4.82 µg/mL). Besides, the minimal inhibitory concentration (MIC) worked out at 25 µM (≈ 19.5 µg/mL) in data set [9]; 12.5 µM (≈ 9.73 µg/mL) in [10]; 100 µM (≈ 77.8 µg/mL) in data set [11]; 100 µM (≈ 77.8 µg/mL) in [12]; 25 µM (≈ 19.5 µg/mL) in [13]; 25 µM (≈ 19.5 µg/mL) in data set [14]. Further, the hemolysis at 2 h, 100 µM in [4] was found to be 0.7%.

Consider `Nc1nc([C@@H]2c3[nH]c(N)nc3C[C@H](CNC(=O)c3cc(Br)c[nH]3)[C@H]2CNC(=O)c2cc(Br)c(Br)[nH]2)c[nH]1` [BROMOAGELIFERIN], for which the MIC in [1] is 25 µM (≈ 17.5 µg/mL); in data set [2] it was 12.5 µM (≈ 8.74 µg/mL); in data set [3], over 100 µM; in [5], 12.5 µM (≈ 8.74 µg/mL); in data set [7], 12.5 µM (≈ 8.74 µg/mL); in data set [8], over 100 µM. In addition, the MIC in data set [9] is over 100 µM; in [10] it was over 100 µM; in [11], 100 µM (≈ 69.9 µg/mL); in data set [12] it was over 100 µM; in data set [13] it was 50 µM (≈ 35 µg/mL); in data set [14], 12.5 µM (≈ 8.74 µg/mL). Besides, the hemolysis at 2 h, 100 µM in data set [4] came out at 1.5%.
